The test system of assay [1] is MCF7. The assay is described as follows: Cytotoxicity against human MCF7 cells assessed as reduction in cell viability. The format is functional, cell-based. The essentials:
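MTT viability assay. For the 72 h format, cells were plated overnight at 4.0×10^3 cells/well and then exposed to compounds for 72 h. For the 24 h screening format, cells were plated at 8.0×10^3 cells/well and exposed for 24 h. Medium was then refreshed, MTT was added at 0.5 mg/mL for 4 h at 37 °C, and cells were lysed in DMSO. Absorbance was read at 570 nm. IC50 reported as mean ± SD, n = 3.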

A short description of assay [2]: Inhibition of HIF1 (unknown origin) expressed in HEK293 cells assessed as reduction in hypoxia-induced HIF1 activation by luciferase reporter gene assay. The conditions noted are these: Homo sapiens. The format is cell-based. The essentials:
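HEK293 clone stably carrying the p2.1 HRE-luciferase reporter, seeded at 8.0×10^4 cells/well and grown 24 h under normoxia. Cells were given fresh medium containing 0.25% DMSO and a range of compound concentrations for 1 h, then held under hypoxia (1% O2) or normoxia for 24 h. Luciferase activity was measured with a kit and normalised to protein content. IC50 reported as mean ± SD, n = 3.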
Background: Reporter assays use an easily measured gene product as a stand-in for the process of interest.

Assay [3] in a line: Inhibition of HIF1 (unknown origin) expressed in HEK293 cells assessed as reduction in hypoxia-induced HIF1 activation pre-incubated for 1 hrs before hypoxia exposure for 24 hrs by luciferase reporter gene assay. The format is cell-based. The conditions noted are these: Homo sapiens. The essentials: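 HEK293 cells stably carrying HRE reporter plasmid p2.1, seeded at 8.0×10^4 per well and grown 24 h in normoxia. Medium changed to fresh medium with 0.25% DMSO and a range of compound concentrations for 1 h, then 24 h at 1% O2 or normoxia. Luciferase activity normalised to protein content. IC50 as mean ± SD, n = 3.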

Assay [4] deals with MCF7. Description: Inhibition of hypoxia-induced HIF1 mRNA expression in human MCF7 cells incubated for 16 hrs by RT-PCR analysis. The format is functional, cell-based.
For assay [5], the system named is MCF7. The assay is described as follows: Cytotoxicity against human MCF7 cells assessed as reduction in cell viability incubated for 24 hrs by MTT assay. The assay is classed as functional, cell-based. As to conditions: MCF7, 24 h. Put shortly:
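MCF-7 cells seeded at 8.0×10^3 per well and treated with compound for 24 h. MTT 0.5 mg/mL added for 4 h at 37 °C after medium exchange, then DMSO lysis and absorbance at 570 nm. IC50 as mean ± SD, n = 3.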
A general note: Tetrazolium assays rely on reduction of a dye to a coloured formazan, in cell work by metabolically active cells.

The test system of assay [6] is MCF7. Description: Cytotoxicity against human MCF7 cells assessed as reduction in cell viability incubated for 72 hrs by MTT assay. The assay is classed as functional, cell-based. As to conditions: MCF7, 72 h. The essentials: (§1)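 Cells seeded overnight at 3.0×10^3 (A549), 5.0×10^3 (HT29) or 4.0×10^3 (MCF-7, MDA-MB-231) per well, then exposed to compound for 72 h. Medium replaced, MTT 0.5 mg/mL added for 4 h at 37 °C, cells lysed in DMSO, absorbance read at 570 nm. IC50 as mean ± SD, n = 3. Final DMSO below 1.0%.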

For a further assay, the system named is MDA-MB-231. Description: Cytotoxicity against human MDA-MB-231 cells assessed as reduction in cell viability incubated for 72 hrs by MTT assay. The format is functional, cell-based. As to conditions: MDA-MB-231, 72 h. Put shortly:
as §1

For another assay, the system named is A549. Description: Cytotoxicity against human A549 cells assessed as reduction in cell viability incubated for 72 hrs by MTT assay. The assay is classed as functional, cell-based. The conditions noted are these: A549, 72 h. The essentials:
as §1

Assay [7] can be described thus: Retardation factor of the compound.
Another assay relates to HT-29. The assay is described as follows: Cytotoxicity against human HT-29 cells assessed as reduction in cell viability incubated for 72 hrs by MTT assay. The conditions noted are these: HT-29, 72 h. The assay is classed as functional, cell-based. Put shortly:
as §1

A short description of assay [8]: Binding affinity to synthetic d(ACGTAGAACGT) dsDNA assessed as melting temperature at 2.5 uM by SYBR green I dye dependent differential scanning fluorimetry based thermal denaturation method (reference value: 44.2 +/- 1.0 degC). For orientation: Differential scanning fluorimetry follows unfolding on heating by fluorescence.
Assay [9] is described as follows: Binding affinity to synthetic 5'-FAM-CCCTACGTATATGAAAATATACGTAGGG-BHQ1-3' dsDNA assessed as melting temperature at 2.5 uM by SYBR green I dye dependent differential scanning fluorimetry based thermal denaturation method (reference value: 70.7 +/- 0.0 degC).

pIC50: −log10 of the molar value. Calls of active or inactive are those of the source. The calls are words filed in the database; no cut-off is given here.

Results on two molecules are retold here after ChEMBL document CHEMBL4342497, “Design, Synthesis, and Conformation-Activity Study of Unnatural Bridged Bicyclic Depsipeptides as Highly Potent Hypoxia Inducible Factor-1 Inhibitors and Antitumor Agents” (J Med Chem, 2020).

In general, pIC50 refers to −log10 of the IC50, conventionally taken in molar units. What is called Tm is the temperature at the midpoint of the melting transition. With `CSC1SC[C@H]2C(=O)N(C)[C@@H](C(C)C)C(=O)OC[C@@H](NC(=O)c3cnc4ccccc4n3)C(=O)N[C@@H](C)C(=O)N(C)[C@@H]1C(=O)N(C)[C@@H](C(C)C)C(=O)OC[C@@H](NC(=O)c1cnc3ccccc3n1)C(=O)N[C@@H](C)C(=O)N2C` (stereo partly drawn), the negative logarithm of the IC50 (pIC50) in the assay on MCF7 [1] was 8.26; in assay [2] it was 9.46; in assay [3], 9.46; with MCF7 [5], 8.26; in the assay with MCF7 [6] it was 8.70; with MDA-MB-231, 8.64. Besides, the figures for the pIC50 in the assay with A549 and in the assay with HT-29 were 8.33 and 8.46, respectively. Besides, in the assay on MCF7 [4], the inhibition entry was “inactive”. The same molecule came in with a Rm in [7] of 0.28. Also, the results for the Tm in assay [8] and in [9] were 55.8 °C and 81.6 °C, respectively.
Turning to `CC(C)[C@H]1C(=O)OC[C@@H](NC(=O)c2cnc3ccccc3n2)C(=O)N[C@@H](C)C(=O)N(C)[C@H]2CSSC[C@@H](C(=O)N1C)N(C)C(=O)[C@H](C)NC(=O)[C@H](NC(=O)c1cnc3ccccc3n1)COC(=O)[C@H](C(C)C)N(C)C2=O` [TRIOSTIN], the negative logarithm of the IC50 (pIC50) is 5.39 in the assay with MCF7 [1]; 7.57 in assay [2]; 7.57 in [3]; 5.70 in the assay with MCF7 [5]; 6.67 in the assay on MCF7 [6]; 6.75 in the assay on MDA-MB-231. The negative logarithm of the IC50 (pIC50) in the assay on A549 is 6.49; in the assay on HT-29, 6.47. In assay [7], this molecule had a Rm of 0.15. The Tm in assay [8] came to 47.2 °C; in assay [9], 78 °C.
